The results in this text go back to ChEMBL document CHEMBL4261600 (Eur J Med Chem, 2018).

The clearance is the volume of plasma or blood freed of the substance per unit of time. The low end stands for inefficient removal, the high end for efficient removal. As usually defined, the IC50 is the concentration needed to halve the response being measured. Usually GI50 stands for the concentration at which growth is held to half of that of the control. Higher therefore signals lower sensitivity of the cells. The bioavailability is dose-corrected exposure relative to a reference, in per cent. The low end stands for poor availability, the high end for good availability.

Molecules are shown by their SMILES. A value given as a limit tells only on which side of the number the result lay.

The target of data set [1] is Myosin light chain kinase family member 4 (Homo sapiens) (UniProt Q86YV6). The data set is described as follows: Binding affinity to wild-type human partial length MYLK4 (V79 to S380 residues) expressed in bacterial expression system assessed as remaining unbound target protein level at 1000 nM by Kinomescan method relative to control. The method, boiled down: (§1)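 KINOMEscan binding panel of 468 kinases/mutants. Inhibitor was tested at a single concentration of 1 μM. Binding is reported as percent of control, defined relative to a DMSO control.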

Data set [2] has as its target Bone morphogenetic protein receptor type-1A (Homo sapiens) (UniProt P36894). The data set is described as follows: Binding affinity to wild-type human partial length BMPR1A (Q214 to I532 residues) expressed in bacterial expression system assessed as remaining unbound target protein level at 1000 nM by Kinomescan method relative to control. In short, it runs like this: (§2)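 Profiled in a KINOMEscan binding panel with the inhibitor at a single concentration of 1 μM. Binding to each kinase was read out as percent of control, relative to a DMSO control. Strong binders were defined as those with a percent control value below 1.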

Data set [3] addresses Epidermal growth factor receptor (Homo sapiens) (UniProt P00533). Briefly: Binding affinity to human partial length EGFR L747-T751del/Sins mutant expressed in bacterial expression system assessed as remaining unbound target protein level at 1000 nM by Kinomescan method relative to control. The method, boiled down: (§3)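 KINOMEscan competition-binding profiling across the panel of 468 kinases and mutants, with inhibitor tested at 1 μM. Binding is expressed as percent of control, with DMSO as the reference control.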

The target in data set [4] is Protein kinase C epsilon type (Homo sapiens) (UniProt Q02156). The data set is described as follows: Binding affinity to wild-type human partial length PRKCE (A378 to P737 residues) expressed in mammalian expression system assessed as remaining unbound target protein level at 1000 nM by Kinomescan method relative to control.
Data set [5] has as its target LIM domain kinase 2 (Homo sapiens) (UniProt P53671). The data set is described as follows: Binding affinity to wild-type human full length LIMK2 (M1 to P638 residues) expressed in bacterial expression system assessed as remaining unbound target protein level at 1000 nM by Kinomescan method relative to control. In short, it runs like this: (§4)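 Single-point competition binding screen across a panel of 468 kinases and mutants, with the inhibitor at 1 μM. Binding is read out as percent of a DMSO control, and targets below 1 percent control were classed as strong binders.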

The target of data set [6] is T1, Cyclin-dependent kinase 11B (Homo sapiens, UniProt P21127). The data set is described as follows: Binding affinity to wild-type human partial length CDC2L1 (P353 to G692 residues) expressed in bacterial expression system assessed as remaining unbound target protein level at 1000 nM by Kinomescan method relative to control. In short, it runs like this:
as §2

Data set [7] is described as follows: Clearance in Sprague-Dawley rat at 3 mg/kg, iv by LC-MS/MS analysis. The class given is ADME, organism-based. The settings on record: in vivo.
Data set [8] addresses Tyrosine-protein kinase Fyn (Homo sapiens) (UniProt P06241). The data set is described as follows: Binding affinity to wild-type human partial length FYN (T243 to L534 residues) expressed in bacterial expression system assessed as remaining unbound target protein level at 1000 nM by Kinomescan method relative to control.
Data set [9] deals with Epidermal growth factor receptor (Homo sapiens) (UniProt P00533). The data set is described as follows: Binding affinity to human partial length EGFR E746-A750del mutant expressed in bacterial expression system assessed as remaining unbound target protein level at 1000 nM by Kinomescan method relative to control. In short, it runs like this: as §3
Data set [10] concerns the target Cyclin-dependent kinase 7 (Homo sapiens) (UniProt P50613). The data set is described as follows: Binding affinity to wild-type human full length CDK7 (M1 to L344 residues) expressed in mammalian expression system assessed as remaining unbound target protein level at 1000 nM by Kinomescan method relative to control. In short, it runs like this:
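KINOMEscan competitive binding profile at 1 μM inhibitor. Remaining target binding reported as percent of DMSO control.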

In another data set the target is CDK8/Cyclin C (Homo sapiens, UniProt P49336). Briefly: Inhibition of recombinant full length His-tagged human CDK8/CyclinC expressed in baculovirus expression system.
In data set [11] the target is T1, Cyclin-dependent kinase 11B. The data set is described as follows: Inhibition of recombinant GST-tagged inactive state of human CDK11.
The target in data set [12] is Serine/threonine-protein kinase haspin (Homo sapiens) (UniProt Q8TF76). Briefly: Binding affinity to wild-type human partial length HASPIN (I452 to K798 residues) expressed in mammalian expression system assessed as remaining unbound target protein level at 1000 nM by Kinomescan method relative to control. The method, boiled down: as §1
Data set [13] deals with RAC-alpha serine/threonine-protein kinase (Homo sapiens) (UniProt P31749). Briefly: Binding affinity to wild-type human partial length AKT1 expressed in bacterial expression system assessed as remaining unbound target protein level at 1000 nM by Kinomescan method relative to control. The method, boiled down: as §2
The next data set concerns Ramos. Briefly: Antiproliferative activity against human Ramos cells after 72 hrs by Celltiter-Glo assay. The format is functional. In short, it runs like this: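 Cells seeded at 3000/well in 96-well plates, exposed to serially diluted compound for 72 h at 37 °C, 5% CO2. Viability read by CellTiter-Glo luminescence and normalized to DMSO control. GI50 derived from curve fit, mean of three independent measurements. Culture media: DMEM/10% FBS for adherent lines; IMDM for MV4-11 and MEC-1/2; RPMI 1640 for suspension lines and CHL.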

For data set [14], the target named is Cyclin-dependent kinase-like 1 (Homo sapiens) (UniProt Q00532). Briefly: Binding affinity to wild-type human full length CDKL1 (M1 to I358 residues) expressed in mammalian expression system assessed as remaining unbound target protein level at 1000 nM by Kinomescan method relative to control. The method, boiled down:
as §4

For data set [15], the target named is MAP/microtubule affinity-regulating kinase 4 (Homo sapiens) (UniProt Q96L34). The data set is described as follows: Binding affinity to wild-type human partial length MARK4 (K29 to G340 residues) expressed in bacterial expression system assessed as remaining unbound target protein level at 1000 nM by Kinomescan method relative to control.
Data set [16] addresses Calcium/calmodulin-dependent protein kinase type II subunit delta (Homo sapiens) (UniProt Q13557). Briefly: Binding affinity to wild-type human partial length CAMK2D (M1 to E329 residues) expressed in bacterial expression system assessed as remaining unbound target protein level at 1000 nM by Kinomescan method relative to control. In short, it runs like this: as §2
For data set [17], the system named is Mast/stem cell growth factor receptor Kit (Homo sapiens), P10721 [A829P]. Briefly: Binding affinity to human partial length KIT A829P mutant (I571 to D952 residues) expressed in mammalian expression system assessed as remaining unbound target protein level at 1000 nM by Kinomescan method relative to control. In short, it runs like this:
as §3

Data set [18] addresses Ribosomal protein S6 kinase alpha-3 (Homo sapiens) (UniProt P51812). The data set is described as follows: Binding affinity to wild-type human partial length N-terminal RSK2 kinase domain 1 (M1 to D394 residues) expressed in mammalian expression system assessed as remaining unbound target protein level at 1000 nM by Kinomescan method relative to control.
Data set [19] deals with Phosphatidylinositol 4,5-bisphosphate 3-kinase catalytic subunit gamma isoform (Homo sapiens) (UniProt P48736). The data set is described as follows: Binding affinity to wild-type human partial length PIK3CG (S144 to A1102 residues) expressed in mammalian expression system assessed as remaining unbound target protein level at 1000 nM by Kinomescan method relative to control.

A short description of data set [20]: Oral bioavailability in Sprague-Dawley rat at 20 mg/kg by LC-MS/MS analysis. The class given is ADME, organism-based. Particulars: in vivo.

T1 sequence (P21127 whole entry, the tested form may be a part): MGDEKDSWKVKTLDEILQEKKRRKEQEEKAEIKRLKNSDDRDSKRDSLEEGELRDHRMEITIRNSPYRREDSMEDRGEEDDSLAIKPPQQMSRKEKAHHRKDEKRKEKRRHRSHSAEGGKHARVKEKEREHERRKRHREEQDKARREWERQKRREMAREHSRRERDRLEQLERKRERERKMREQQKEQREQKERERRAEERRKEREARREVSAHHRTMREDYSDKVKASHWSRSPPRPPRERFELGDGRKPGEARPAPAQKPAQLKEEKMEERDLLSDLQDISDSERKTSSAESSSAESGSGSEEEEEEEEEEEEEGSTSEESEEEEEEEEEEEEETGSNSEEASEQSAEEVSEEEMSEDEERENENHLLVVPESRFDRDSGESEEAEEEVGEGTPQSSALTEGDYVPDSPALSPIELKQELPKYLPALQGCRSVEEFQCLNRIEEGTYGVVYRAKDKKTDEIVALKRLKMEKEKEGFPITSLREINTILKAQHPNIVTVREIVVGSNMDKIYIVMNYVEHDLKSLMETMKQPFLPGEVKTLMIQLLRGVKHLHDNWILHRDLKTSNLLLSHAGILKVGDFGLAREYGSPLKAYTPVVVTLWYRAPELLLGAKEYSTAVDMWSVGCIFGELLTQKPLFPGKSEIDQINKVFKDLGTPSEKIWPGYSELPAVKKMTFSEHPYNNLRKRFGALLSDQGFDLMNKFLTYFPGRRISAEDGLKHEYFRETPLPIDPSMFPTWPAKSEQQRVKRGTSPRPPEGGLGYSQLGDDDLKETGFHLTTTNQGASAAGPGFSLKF
Chain of Epidermal growth factor receptor (Homo sapiens) (P00533 whole entry, the tested form may be a part): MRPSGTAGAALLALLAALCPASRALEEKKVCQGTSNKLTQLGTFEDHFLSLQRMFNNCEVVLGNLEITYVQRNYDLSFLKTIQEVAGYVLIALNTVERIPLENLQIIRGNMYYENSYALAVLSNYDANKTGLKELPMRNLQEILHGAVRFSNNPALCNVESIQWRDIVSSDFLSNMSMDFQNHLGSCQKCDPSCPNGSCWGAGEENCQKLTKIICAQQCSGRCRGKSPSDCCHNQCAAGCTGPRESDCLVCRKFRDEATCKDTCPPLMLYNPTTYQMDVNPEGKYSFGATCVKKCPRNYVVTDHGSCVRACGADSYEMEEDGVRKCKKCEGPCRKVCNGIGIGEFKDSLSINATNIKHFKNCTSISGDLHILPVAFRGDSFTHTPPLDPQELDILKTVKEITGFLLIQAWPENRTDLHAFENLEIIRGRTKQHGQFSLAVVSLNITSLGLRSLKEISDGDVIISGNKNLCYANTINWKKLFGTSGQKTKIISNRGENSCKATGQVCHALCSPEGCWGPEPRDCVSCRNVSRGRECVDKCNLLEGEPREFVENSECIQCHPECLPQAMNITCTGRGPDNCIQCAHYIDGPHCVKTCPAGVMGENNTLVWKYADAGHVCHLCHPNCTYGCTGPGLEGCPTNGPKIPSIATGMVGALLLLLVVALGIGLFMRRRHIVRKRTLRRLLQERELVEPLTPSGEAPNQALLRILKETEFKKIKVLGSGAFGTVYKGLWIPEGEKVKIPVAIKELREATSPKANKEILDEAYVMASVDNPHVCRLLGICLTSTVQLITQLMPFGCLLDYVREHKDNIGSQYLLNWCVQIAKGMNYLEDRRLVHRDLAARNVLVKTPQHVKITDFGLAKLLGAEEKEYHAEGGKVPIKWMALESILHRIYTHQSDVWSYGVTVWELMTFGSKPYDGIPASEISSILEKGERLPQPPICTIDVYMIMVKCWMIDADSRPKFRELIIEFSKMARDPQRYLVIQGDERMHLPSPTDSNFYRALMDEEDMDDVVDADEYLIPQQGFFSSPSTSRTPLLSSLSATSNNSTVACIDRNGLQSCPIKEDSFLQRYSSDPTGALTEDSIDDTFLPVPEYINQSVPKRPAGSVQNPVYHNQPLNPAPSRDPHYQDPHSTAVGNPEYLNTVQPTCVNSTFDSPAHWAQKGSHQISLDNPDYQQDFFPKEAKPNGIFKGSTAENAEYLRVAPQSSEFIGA
Chain of CDK8/Cyclin C (P49336 whole entry): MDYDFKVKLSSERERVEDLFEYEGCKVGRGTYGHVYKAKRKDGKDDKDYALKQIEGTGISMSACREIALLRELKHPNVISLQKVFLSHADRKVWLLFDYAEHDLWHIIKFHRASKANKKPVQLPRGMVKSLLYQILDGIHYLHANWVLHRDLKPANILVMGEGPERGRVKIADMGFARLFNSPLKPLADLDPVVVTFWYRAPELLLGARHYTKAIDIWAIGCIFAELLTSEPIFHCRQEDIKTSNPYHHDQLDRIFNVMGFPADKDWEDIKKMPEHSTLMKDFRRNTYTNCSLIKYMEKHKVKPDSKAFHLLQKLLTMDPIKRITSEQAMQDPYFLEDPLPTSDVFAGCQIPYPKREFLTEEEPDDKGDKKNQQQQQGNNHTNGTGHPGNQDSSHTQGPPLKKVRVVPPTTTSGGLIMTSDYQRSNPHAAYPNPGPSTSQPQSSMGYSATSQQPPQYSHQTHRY
Chain of CDK8/Cyclin C (P24863 whole entry, further chain): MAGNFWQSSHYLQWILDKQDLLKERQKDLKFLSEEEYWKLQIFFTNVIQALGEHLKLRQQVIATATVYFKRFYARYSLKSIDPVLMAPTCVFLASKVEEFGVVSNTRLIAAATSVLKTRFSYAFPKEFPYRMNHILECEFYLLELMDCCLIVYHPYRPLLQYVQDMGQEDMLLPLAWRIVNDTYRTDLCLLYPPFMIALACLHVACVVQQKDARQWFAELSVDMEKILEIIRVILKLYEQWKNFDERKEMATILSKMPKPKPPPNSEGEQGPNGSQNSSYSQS
Chain of Cyclin-dependent kinase 7 (Homo sapiens) (P50613 whole entry, the tested form may be a part): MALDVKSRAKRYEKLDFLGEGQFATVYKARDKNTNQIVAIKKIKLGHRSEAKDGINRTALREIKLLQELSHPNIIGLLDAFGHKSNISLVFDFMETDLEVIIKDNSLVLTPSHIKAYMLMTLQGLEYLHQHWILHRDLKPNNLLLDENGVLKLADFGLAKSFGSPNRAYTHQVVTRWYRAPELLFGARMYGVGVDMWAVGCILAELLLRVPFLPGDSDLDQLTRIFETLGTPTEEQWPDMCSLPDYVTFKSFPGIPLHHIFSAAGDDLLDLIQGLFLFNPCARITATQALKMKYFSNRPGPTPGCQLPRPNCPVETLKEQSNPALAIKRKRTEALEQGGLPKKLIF
Chain of Calcium/calmodulin-dependent protein kinase type II subunit delta (Homo sapiens) (Q13557 whole entry, the tested form may be a part): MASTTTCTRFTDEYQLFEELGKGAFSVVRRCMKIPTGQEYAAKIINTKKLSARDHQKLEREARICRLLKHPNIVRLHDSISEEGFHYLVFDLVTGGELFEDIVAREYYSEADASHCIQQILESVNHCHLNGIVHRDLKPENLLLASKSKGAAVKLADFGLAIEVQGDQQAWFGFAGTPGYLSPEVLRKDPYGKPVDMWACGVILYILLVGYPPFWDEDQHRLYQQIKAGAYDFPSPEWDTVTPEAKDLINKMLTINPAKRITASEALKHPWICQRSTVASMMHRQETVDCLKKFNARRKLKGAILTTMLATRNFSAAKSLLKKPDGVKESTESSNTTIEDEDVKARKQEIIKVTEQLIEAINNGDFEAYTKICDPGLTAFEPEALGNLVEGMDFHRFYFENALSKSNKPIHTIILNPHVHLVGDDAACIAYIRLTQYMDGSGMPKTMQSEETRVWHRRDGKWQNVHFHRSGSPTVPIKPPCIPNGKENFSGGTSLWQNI
Chain of Myosin light chain kinase family member 4 (Homo sapiens) (Q86YV6 whole entry, the tested form may be a part): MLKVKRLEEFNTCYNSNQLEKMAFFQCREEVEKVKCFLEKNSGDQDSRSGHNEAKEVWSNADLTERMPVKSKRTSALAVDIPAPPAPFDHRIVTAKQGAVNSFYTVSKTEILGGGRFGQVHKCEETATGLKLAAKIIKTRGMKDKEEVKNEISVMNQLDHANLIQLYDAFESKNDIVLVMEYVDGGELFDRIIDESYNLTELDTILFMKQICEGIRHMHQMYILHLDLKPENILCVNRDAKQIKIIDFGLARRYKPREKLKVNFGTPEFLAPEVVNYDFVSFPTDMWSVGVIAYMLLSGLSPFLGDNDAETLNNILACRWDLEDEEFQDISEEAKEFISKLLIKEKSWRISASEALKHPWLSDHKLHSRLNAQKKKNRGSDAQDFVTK
Chain of Bone morphogenetic protein receptor type-1A (Homo sapiens) (P36894 whole entry, the tested form may be a part): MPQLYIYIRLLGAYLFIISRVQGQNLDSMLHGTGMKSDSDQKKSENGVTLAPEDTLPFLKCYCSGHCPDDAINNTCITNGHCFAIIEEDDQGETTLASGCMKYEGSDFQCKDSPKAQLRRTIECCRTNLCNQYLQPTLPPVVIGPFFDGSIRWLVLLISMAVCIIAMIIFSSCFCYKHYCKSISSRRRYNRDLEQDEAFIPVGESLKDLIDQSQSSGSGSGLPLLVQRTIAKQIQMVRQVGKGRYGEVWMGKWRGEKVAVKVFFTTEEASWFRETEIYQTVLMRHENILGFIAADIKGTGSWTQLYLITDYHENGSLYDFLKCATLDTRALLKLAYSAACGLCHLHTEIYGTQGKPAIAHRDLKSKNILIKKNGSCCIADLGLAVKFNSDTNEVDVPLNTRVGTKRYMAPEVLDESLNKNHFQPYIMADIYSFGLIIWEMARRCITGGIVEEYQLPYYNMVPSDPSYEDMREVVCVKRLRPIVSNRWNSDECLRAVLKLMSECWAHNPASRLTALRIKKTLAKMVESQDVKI
Chain of RAC-alpha serine/threonine-protein kinase (Homo sapiens) (P31749 whole entry): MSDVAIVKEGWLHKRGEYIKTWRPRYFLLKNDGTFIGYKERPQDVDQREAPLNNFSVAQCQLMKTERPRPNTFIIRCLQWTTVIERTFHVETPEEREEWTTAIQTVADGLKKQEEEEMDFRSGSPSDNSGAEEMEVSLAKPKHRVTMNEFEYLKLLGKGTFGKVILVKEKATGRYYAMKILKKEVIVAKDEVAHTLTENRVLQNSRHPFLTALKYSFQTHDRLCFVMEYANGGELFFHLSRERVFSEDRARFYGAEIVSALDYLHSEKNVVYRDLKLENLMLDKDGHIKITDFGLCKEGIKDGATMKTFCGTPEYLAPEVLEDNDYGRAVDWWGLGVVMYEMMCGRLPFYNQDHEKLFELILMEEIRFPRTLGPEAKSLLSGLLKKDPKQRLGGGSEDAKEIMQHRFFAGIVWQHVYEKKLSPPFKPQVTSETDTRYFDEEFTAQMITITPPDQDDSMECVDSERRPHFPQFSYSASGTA

Turning to `COCCN[C@H]1CC[C@H](Nc2cc(-c3csc(NCC4(C#N)CCOCC4)n3)c(Cl)cn2)CC1`, the Activity in [1] was 94%; in data set [2], 98%; in data set [3], 90%; in [4], 93%; in [5] it was 76%; in data set [6] it was 93%. Also, the Activity in data set [8] came to 83%; in [9], 83%; in data set [10] it was 1.8%; in data set [12], 94%; in data set [13] it was 92%; in data set [14], 96%. For the same compound, the Activity in [15] worked out at 87%; in data set [16], 83%; in data set [17], 88%; in [18], 100%; in [19], 99%. This compound also had a clearance in data set [7] of 75.8 mL/min/kg. Further, the half-maximal inhibitory concentration (IC50) (at CDK8/Cyclin C; in data set [11]) was greater than 10 µM each time. In the data set on Ramos, the concentration for 50% growth inhibition (GI50) turned out to be 13 nM. The same compound returned a bioavailability in data set [20] of 45.1%.
